Screens (PubChem BioAssay)
CHOP inh – inhibitors of CHOP promoter induction, primary screen, cell-based, unfolded protein response, luciferase reporter | CHO-K1 CHOP-promoter luciferase, tunicamycin-induced, 15-18 h | inhibition, % at 10 µM | 3.8% of 220,000 active | AID 2732, 2010;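 active means compounds that reduced the stress-induced luciferase reporter signal by more than about 70% of percent inhibition, limit read from the data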;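 further: 0% = tunicamycin plus vehicle and 100% = wells without tunicamycin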
Jurkat NFkB inh – inhibitors of induced NF-kB luciferase reporter, primary screen, TCR NF-kB activation inhibitor project, cell-based, luminescence, uHTS; AID 435003, 2010; 0.53% of 330,000 active; Jurkat, PMA/ionomycin-induced NF-kB luciferase reporter; inhibition, % at 4 µM; in the data active means inhibition above about 50%
CHOP UPR activ – activators of apoptotic CHOP UPR arm, primary screen, cell-based, CHO-CHOP luciferase reporter, luminescence, uHTS. AID 449763, 2010. activation, % at 10 µM. 0.34% of 330,000 active. UPR activation; percent of tunicamycin response over DMSO baseline;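 active means at 10 µM dose, activation of 40% or more, normalized to positive control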;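 further: 100% = tunicamycin at 10 µg/mL and 0% = DMSO alone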
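Dosing – one dose, 10 µM in 0.5% DMSO · System – CHO-CHOP cells, stable luciferase reporter of PERK-eIF2a-CHOP signalling · Input – 500 cells/well · Control set – tunicamycin 10 µg/mL final as positive, DMSO-only wells as negative · Timing – 6 h compound treatment, 37 °C · Measure – % activation vs tunicamycin · Technique – luminescence read with Steady-Glo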
Gli-Sufu antag – Gli-Sufu pathway antagonists, primary screen, luciferase luminescence, Sufu-KO-LIGHT cells, uHTS; Sufu-KO-LIGHT fibroblasts, Gli luciferase reporter luminescence; AID 588413, 2011; inhibition, % at 5 µM; 0.74% of 340,000 active;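 active means inhibition above about 55%, limit read from the data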;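 further: 0% = DMSO-treated cells and 100% = wells with medium but no cells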
XBP1 UPR activ – activators of adaptive XBP1 UPR arm, primary screen, cell-based, CHO-XBP1 luciferase reporter, luminescence, uHTS; IRE1-XBP1 UPR activation; percent of tunicamycin response, DMSO as zero; activation, % at 20 µM; 0.33% of 330,000 active;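 active means versus positive control, 20 µM dose yields 30% or more activation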;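 further: 100% = tunicamycin at 10 µg/mL and 0% = DMSO only wells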
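incubation = overnight seeding at 37 °C, 6 h compound treatment at 37 °C | assay system = CHO-XBP1 cells stably carrying IRE1-XBP1-driven luciferase reporter | input = 1000 cells per well | detection = luciferase luminescence | dosing = single point, 20 µM final compound, 1% DMSO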
697 NFkB inh – inhibitors of PMA/ionomycin-induced NF-kB reporter, 697 cells, primary screen, B-cell NF-kB inhibitor project, cell-based, luminescence, uHTS | 697 B-cell NF-kB luciferase reporter, 16 h | inhibition, % at 4 µM | 0.33% of 330,000 active | AID 435022, 2010; in the data active means inhibition above about 35%
* = called active by the depositor; x = no result given. Sampled rows, rich in hits. Any-hit rate of the full collection: about 3.9%.

SMILES	CHOP inh	Jurkat NFkB inh	CHOP UPR activ	Gli-Sufu antag	XBP1 UPR activ	697 NFkB inh
O=C1/C(=C/c2cccnc2)Oc2cc(OS(=O)(=O)c3ccc(Cl)cc3)ccc21	78.2*	2.9	1.8	8.1	0.4	-8.9
Cc1ccc(NC(=O)c2c(C(F)(F)F)nn(C)c2SCc2cccc(C(F)(F)F)c2)cc1C	59.0	-4.0	6.7	46.1	4.0	-41.9
Cc1cccc(C)c1NC(=O)CSc1nnc([C@H](C)NC(=O)OC(C)(C)C)o1	79.2*	4.5	-0.6	5.2	-1.6	-0.1
O=C(Nc1ccc(Cl)cc1F)c1cccc2ccccc12	x	-19.0	0.8	-28.7	1.7	-20.4
COC(=O)c1c(C)n(-c2ccc(OC)cc2)c2ccc(O)cc12	74.1*	12.0	-3.4	-9.9	-3.3	3.7
O=C(Nc1cccc(Cl)c1N1CCCC1)c1ccc(Br)o1	72.6*	-19.7	-0.2	-1.5	4.5	-3.5
Cc1cccc(C)c1Nc1nnc(SCC(=O)Nc2ncc(C(F)(F)F)cc2Cl)s1	24.1	0.9	3.0	-9.1	-0.2	-7.3
CN1C(=O)CC(N2CCN(c3ccc(Cl)cc3)CC2)C1=O (centres undefined)	2.7	-2.7	0.6	-1.0	-4.5	23.5
COc1ccc(/C=C/C(=O)c2ccc(OC)cc2OC)c(OC)c1	-16.0	17.9	1.0	-5.3	-3.3	30.6
O=C(Nc1nc2ccccc2s1)Nc1ccc([N+](=O)[O-])cc1Cl	39.5	-10.1	0.2	x	1.4	-13.0
CCc1nccn1CCC(=O)N1CCCC(N2CCN(c3ccccc3C)CC2)C1 (centres undefined)	x	-18.9	0.7	19.9	-5.0	-54.6
Cc1ccc(C)c(SCC(=O)OC/C(O)=C(\C#N)c2nc3ccccc3[nH]2)c1	95.0*	x	x	6.3	x	x
COc1ccc(-c2ccc(-c3noc(-c4ccccc4F)n3)c(OC)n2)cc1	73.9*	x	x	-18.4	x	x
NC(=O)CC(NC(=O)c1cccc(Br)c1)c1ccc(NC2CCCCCCCCCCC2)c([N+](=O)[O-])c1 (centres undefined)	x	2.8	1.0	-2.0	0.0	-0.8
COc1cc(C(=O)Nc2nnc(CC(=O)NCc3ccccc3)s2)cc(OC)c1OC	x	12.0	1.6	5.7	-3.9	-2.2
COc1ccccc1COC(=O)C(NC(=O)c1ccc(C)cc1)C(C)C (centres undefined)	x	-0.8	1.4	4.5	1.2	17.6
COc1ccc(C(=O)c2ccc(Br)cc2)cc1	76.0*	-36.3	3.7	-34.9	0.1	-13.7
CNS(=O)(=O)c1cccc(C(=O)OCC(=O)/C=C2/N(C)c3ccccc3C2(C)C)c1	72.8*	-16.6	-1.3	13.2	-2.4	1.5
O=S(=O)(c1ccccc1)c1cnn2c(C(F)(F)F)cc(-c3ccc(F)cc3)nc12	70.7*	-12.1	0.3	7.4	1.6	-5.3
Cc1ccc(C2=NC(=O)/C(=C/c3cc(O)c(O)c(Br)c3)S2)cc1	72.5*	2.8	0.6	-4.0	2.5	0.0
Cc1sc2c3ccsc3ccc2[n+]1C	1.1	12.4	-0.3	-2.4	-0.1	11.1
N=c1c2c(-c3ccccc3)c(-c3ccccc3)n(Cc3ccco3)c2ncn1Cc1ccccc1	84.8*	24.8	35.4	6.1	27.9	-1.0
O=C(NCCNC(=O)c1cc(OCC(F)(F)F)ccc1OCC(F)(F)F)Nc1ccc(OC(F)(F)F)cc1	90.4*	-6.4	-2.6	1.4	2.1	-9.3
O=C(CNC(=O)c1ccncc1)Nc1ccc(F)c(F)c1	x	0.8	2.6	-0.2	-4.8	1.9
CCOc1ccc(N2C(=O)CC(Cc3ccc(Br)cc3)C2=O)cc1 (centres undefined)	x	7.9	0.9	2.8	-6.3	-2.0
